Screening results: PubChem BioAssay, Johns Hopkins Ion Channel Center
The list is not random: actives were taken first. Their share in the collection is about 3.8%.
KCNQ1 block: inhibitors of human KCNQ1 potassium channel. CHO-K1 KCNQ1, FluxOR thallium flux fluorescence; stronger effect = higher value. B-score at 10 µM. actives 1.3% (n = 310,000);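 active means compounds whose thallium flux B-score, printed positive for inhibition, exceeds three library SD while starting fluorescence stays within three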;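 further: channel opened by potassium depolarization with thallium stimulus after 20 min compound exposure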
KCNQ1 pot: potentiates or activates the human KCNQ1 potassium channel. P51787. CHO-K1 KCNQ1, thallium flux FluxOR fluorescence; stronger effect = higher value. B-score at 10 µM. actives 0.35% (n = 310,000). AID 2648;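 active means fluorescence ratio B-score, a plate-corrected score, at least three library SD, with initial intensity B-score within 5 SD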
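Schedule – 37 °C overnight plating, 90-min dark dye load, 20-min compound pretreatment · System – stable KCNQ1 CHO-K1 line · Probe or stimulus – thallium- and potassium-containing depolarizing buffer · Measured by – kinetic FluxOR fluorescence, 10 s baseline plus 110 s post-stimulus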
KCNK9 inh: blocks the human KCNK9 two-pore domain potassium channel; HEK293 KCNK9, FluxOR thallium flux fluorescence; stronger effect = lower value; actives 1.2% (n = 310,000); B-score at 10 µM; AID 488922; Q9NPC2;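 active means ratio B-score over 3 SD below the library mean, with starting fluorescence within 5 SD of its mean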;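 further: negative B-score means less thallium flux so channel inhibition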
Target sequence (Q9NPC2 whole entry, looked up, the tested form may be a part): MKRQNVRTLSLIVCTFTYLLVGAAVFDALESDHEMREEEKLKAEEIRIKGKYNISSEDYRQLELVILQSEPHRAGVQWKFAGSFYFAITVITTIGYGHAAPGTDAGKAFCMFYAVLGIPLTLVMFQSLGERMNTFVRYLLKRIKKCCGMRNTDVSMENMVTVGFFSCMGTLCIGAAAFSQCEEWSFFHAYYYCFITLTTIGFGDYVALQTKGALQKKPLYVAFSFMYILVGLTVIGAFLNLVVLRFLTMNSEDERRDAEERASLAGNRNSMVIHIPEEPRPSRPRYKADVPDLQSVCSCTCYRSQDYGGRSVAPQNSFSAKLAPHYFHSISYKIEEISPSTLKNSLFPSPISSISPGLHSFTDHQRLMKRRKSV
Kir21 block: Kir2.1 (mouse) channel inhibition | P35561 | HEK293-Kir2.1, FluxOR thallium flux fluorescence; stronger effect = lower value | B-score at 10 µM | actives 0.85% (n = 310,000) | AID 1672;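 active means fluorescence ratio B-score at or below minus 3 SD of library scores, with starting-brightness B-score within 2 SD, cut at about -4.2 in these data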;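 further: channel flux triggered by added potassium and thallium sulfate stimulus; B-score of peak minus minimum fluorescence over baseline after thallium stimulus; more negative B-score means stronger Kir2.1 block with less thallium influx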
KCNK3 block: human KCNK3 channel inhibition, primary screen. O14649. CHO-KCNK3 thallium flux, FluxOR fluorescence; stronger effect = lower value. B-score at 10 µM. actives 0.84% (n = 340,000). AID 602410;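 active means B-score under library mean minus 4 SD, starting fluorescence ratio at most library mean plus 5 SD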;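 further: more negative B-score means stronger inhibition of thallium flux through KCNK3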
hERG rescue: hERG (human) protection from proarrhythmic block; Q12809; CHO-hERG, FluxOR thallium flux, dofetilide IC70 present; activation (rescue from dofetilide block), less the hit threshold, % at 10 µM; actives 0.51% (n = 310,000);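 active means activation above the mean of controls blocked by dofetilide plus 5 SD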;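 further: thallium influx through hERG after potassium depolarization seen as dye fluorescence rise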
KCNQ1 block val: confirmation of human KCNQ1 potassium channel inhibitors; actives 93% (n = 1,600); shares compounds with KCNQ1 block; inhibition, % at 10 µM; KCNQ1 cell line, FluxOR thallium flux fluorescence;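 active means primary screen active, with duplicate mean exceeding buffer control mean plus 3 SD of buffer wells, cut at about 28% in these data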;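 further: 0% = buffer control ratio and 100% = XE991 inhibitor control ratio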
CHO KCNQ1 ctr: activity in parental CHO cells lacking KCNQ1. fluorescence ratio (Tl flux) at 10 µM. actives 21% (n = 1,600). parental CHO-K1, FluxOR thallium flux fluorescence ratio; stronger effect = lower value; zero means no signal rise above baseline. shares compounds with KCNQ1 block;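 active means mean of duplicate thallium-flux fluorescence ratios in parental host cells more than 5 SD below the buffer control mean, cut at about 0.38 in these data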;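 further: ratio is peak minus minimum fluorescence divided by baseline fluorescence; actives read low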
KCNQ1 APC inh: human KCNQ1 inhibition validated by electrophysiology; shares compounds with KCNQ1 block; KCNQ1-CHO cells, automated patch clamp current; calls only at 10 µM; actives 20% (n = 490);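 active means KCNQ1 current drop exceeding 3 SD of negative control wells, seen in both duplicate runs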;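 further: steady state current during a 2 s step from -80 to +40 mV; negative values mean current inhibition and positive values mean potentiation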
KCNQ2 spec: KCNQ1 inhibitor that also blocks rat KCNQ2 channel | shares compounds with KCNQ1 block | KCNQ2 cells, FluxOR thallium flux fluorescence | inhibition, % at 10 µM | actives 71% (n = 1,600);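 active means mean percent inhibition of the KCNQ2 thallium signal more than 5 SD above the buffer-only control wells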;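 further: KCNQ2 expressed in CHO cells; 0% = buffer control wells and 100% = XE-991 inhibitor control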
KCNQ1-KCNE1 inh: human KCNQ1/KCNE1 inhibition in KCNQ1 specificity screen; inhibition, % at 10 µM; actives 77% (n = 1,600); shares compounds with KCNQ1 block; KCNQ1/KCNE1 cells, FluxOR thallium flux fluorescence;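 active means mean percent inhibition of duplicate wells above the buffer-only control mean plus 3 SD of those controls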;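 further: 0% = buffer only wells and 100% = XE-991 inhibitor control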
Active calls of the source: *; i = inactive; . = no result shown; + = active, no number.

SMILES	KCNQ1 block	KCNQ1 pot	KCNK9 inh	Kir21 block	KCNK3 block	hERG rescue	KCNQ1 block val	CHO KCNQ1 ctr	KCNQ2 spec	KCNQ1-KCNE1 inh	others
CC(NS(=O)(=O)OCC(Cl)(Cl)Cl)c1ccc(Br)cc1 (stereo unspecified)	7*	i	i	-7.11*	i	-19.9	126.5*	0.412	73.3%*	104.0%*	KCNQ1 APC inh=i
COc1ccc(-c2nc(NC(=O)c3[nH]c(C)c(C(C)=O)c3C)sc2C)cc1	14*	i	i	0.64	-9.86*	-21.8	97.0*	0.277*	109.7%*	180.0%*
COc1ccc(N=C2NC(=O)S/C2=C\c2ccc(N(C)C)cc2)cc1	7*	i	i	-4.01	i	-15.3	60.5*	0.376*	66.3%*	105.5%*
CCOc1cc(C2C(C#N)=C(N)OC3=C2C(=O)CC(C)(C)C3)cc([N+](=O)[O-])c1O (stereo unspecified)	i	i	i	-0.03	i	-3.6	.	.	.	.
O=C(Cn1cnc2ccccc2c1=O)N1CCN(c2ccccc2)CC1	7*	i	i	0.31	i	-10.2	0.0	0.459	i	i
O=[N+]([O-])c1ccccc1/C=N\N1CCN(c2ccccc2)CC1	i	i	i	0.1	i	-13.9	.	.	.	.
O=C(Nc1ccc(OC(F)(F)F)cc1)Nc1cccnc1	6*	i	i	1.87	i	-7.2	40.5*	0.477	i	i
CCNc1ncnc2c1cnn2C1CCCO1 (stereo unspecified)	.	.	.	.	i	.	.	.	.	.
O=C(Nc1cccc(Cl)c1)Nc1ccon1	7*	i	i	2.58	i	-10.0	54.0*	0.541	i	i
O=C(Nc1ccccc1N1CCCCC1)c1ccccc1F	6*	i	i	0.11	i	-6.5	102.0*	0.369*	75.7%*	143.5%*
O=C(NCCc1ccc(Cl)cc1)C1CCN(c2cnccn2)CC1	i	i	i	-1.51	i	-16.4	.	.	.	.
c1ccc(CNc2ncnc3nc[nH]c23)cc1	i	i	i	0.96	i	-2.2	.	.	.	.
Cc1cc2cc3c(cc2nc1SCC(=O)N1c2ccccc2CC1C)OCO3 (stereo unspecified)	6*	i	i	1.03	i	-3.8	100.0*	0.35*	77.7%*	89.5%*
COc1ccc(C(=O)NCC(=O)OCCOc2ccc(Cl)cc2)cc1OC	.	.	.	.	i	.	.	.	.	.
O=C(c1cnc2c(c1)COc1ccc(Cl)cc1-2)c1ccccc1O	i	i	i	-1.56	i	-2.8	.	.	.	.
Cc1csc(NC(=O)CSc2nc3[nH]ncc3c(=O)[nH]2)n1	i	i	i	0.85	i	-19.2	.	.	.	.
O=[N+]([O-])c1c(Nc2cccc(O)c2)cc(Cl)c2nonc12	24*	i	-7.97*	-7.36*	i	-32.7	165.5*	0.286*	129.0%*	+
CCOC(=O)c1c(NC(=O)CSc2nc3ccccc3o2)sc(C(C)=O)c1C	8*	i	i	-0.89	i	-28.5	130.0*	0.429	108.3%*	111.5%*	KCNQ1 APC inh=i
CCOc1ccc(N(CC(=O)NC2CC3CCC2C3)S(=O)(=O)c2ccc(C)cc2)cc1 (stereo unspecified)	8*	i	i	0.05	i	-7.6	99.5*	0.459	93.7%*	100.5%*	KCNQ1 APC inh=+
CCOC(=O)c1sc2nc(CC(=O)OC)nc(NCCN(CC)CC)c2c1C	i	i	i	0.76	i	-6.9	.	.	.	.
O=[N+]([O-])c1cc(/C=N/O)ccc1Oc1ccccc1Cl	i	i	i	-3.83	i	-14.9	.	.	.	.
O=C(NCCc1ccccc1)C1CCN(S(=O)(=O)N2CCCC2)CC1	i	i	i	-0.34	i	0.6	.	.	.	.
Clc1ccc(CN=C(Nc2ccccc2)NC2CCCCC2)cc1	8*	i	i	-5.23*	i	-7.5	47.5*	0.465	i	38.0%*
Fc1ccc(NC(=S)Nc2ccccc2N2CCOCC2)cc1Cl	9*	i	i	-7.36*	i	-22.4	0.0	0.499	i	i
C[C@H](C[C@H](O)[C@H]1OC1(C)C)C1=C2C[C@H](O)C3[C@@]4(C)CCC(=O)C(C)(C)C4CC[C@]3(C)[C@@]2(C)CC1 (stereo partly specified)	.	.	.	.	i	.	.	.	.	.
SMILES	KCNQ1 block	KCNQ1 pot	KCNK9 inh	Kir21 block	KCNK3 block	hERG rescue	KCNQ1 block val	CHO KCNQ1 ctr	KCNQ2 spec	KCNQ1-KCNE1 inh	others
CCOC(=O)c1c(NC(=O)CSc2nnc(-c3c[nH]c4ccccc34)n2C)sc2c1CCCC2	7*	i	i	0	i	-21.5	64.0*	0.458	65.3%*	i
Cc1ccc(-c2csc(N3CCC(NS(=O)(=O)c4ccc5c(c4)OCCO5)CC3)n2)cc1	6*	i	i	-1.32	i	-13.8	106.5*	0.422	96.0%*	99.5%*	KCNQ1 APC inh=i
Cc1cc(C2(c3ccc(O)c(C)c3)C(=O)Nc3ccccc32)ccc1O	7*	i	i	0.32	i	-6.3	0.0	0.472	i	i
Cc1oc(-c2ccccc2F)nc1CN1CCC(C(=O)NCc2cccs2)CC1	i	i	i	0.16	i	-7.8	.	.	.	.
Oc1ccccc1CN(Cc1ccco1)CC(O)COCc1ccc(Cl)cc1 (stereo unspecified)	i	i	i	-0.85	i	-8.2	.	.	.	.
CCOC(=O)c1c(C)[nH]c(C)c1C(=O)COC(=O)c1c(OC)cccc1OC	i	i	i	0.54	i	-7.5	.	.	.	.
CC[n+]1c(/C=C2\Sc3ccccc3N2C)ccc2cccc(C)c21	22*	i	i	-8.6	i	-66.6	+	0.05*	i	i
C[C@H](CO)N1C[C@H](C)[C@@H](CN(C)Cc2ccc(-c3ccccc3)cc2)Oc2c(NS(=O)(=O)c3ccc(F)cc3)cccc2C1=O	.	.	.	.	i	.	.	.	.	.
Cc1ccc(N2C(=O)c3ccccc3NC2c2ccccc2O)cc1 (stereo unspecified)	i	i	i	1.31	i	-1.1	.	.	.	.
c1ccc2c(-c3nc(C4CCCCC4)no3)cc(-c3ccncc3)nc2c1	7*	i	i	0.02	i	-8.7	84.5*	0.501	93.0%*	79.0%*
O=C(Nc1ccccc1C(=O)Nc1nnc(C(F)(F)F)s1)c1ccccc1Cl	6*	i	i	-1.34	i	-12.9	66.5*	0.449	65.3%*	i
Cc1cc(Cl)ccc1OC(C)C(=O)Nc1ccc(C(=O)Nc2ccccc2C(=O)O)cc1 (stereo unspecified)	9*	i	i	0.01	i	-34.1	94.0*	0.453	i	80.5%*	KCNQ1 APC inh=i
